# Columns and labels:
# Enterococcus faecalis [1] = test: Antimicrobial activity against Enterococcus faecalis 1780065 B-B isolated from patient with pyelonephritis by Etest; format: functional
# Enterococcus faecalis [2] = test: Antimicrobial activity against Enterococcus faecalis 1780065 B-B isolated from patient with pyelonephritis assessed as >3-log reduction in urinary bacterial titer after 24 hrs; format: functional, Urine
# Procedure, shortened: (§1)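 Urine was collected before dosing and on day 3 of i.v. therapy (steady state), in 4-h intervals from infusion start (0–4 to 20–24 h), stored at −80°C and sterile filtered. It was serially diluted twofold (1:0 to 1:131,072) in the patient's drug-free pre-dose urine. Microdilution used an inoculum of 1.0 x 10^6–9.5 x 10^6 CFU/ml, incubated 18 h at 37°C, then subcultured 24 h on blood agar. The endpoint was >99.9% kill, reported as reciprocal titer.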
# Proteus mirabilis [3] = test: Antimicrobial activity against Proteus mirabilis 1134841 isolated from patient with pyelonephritis assessed as >3-log reduction in urinary bacterial titer after 4 hrs; format: functional, Urine
# Procedure, shortened: (§2)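 Patient urine was collected on day 3 of i.v. therapy (steady state) over 4-h intervals after infusion start, stored at –80°C, and sterile filtered. It was twofold serially diluted (1:0 to 1:131,072) in the patient's own pre-dose drug-free urine, inoculated to 1.0 x 10^6–9.5 x 10^6 CFU/ml, and incubated for 18 h at 37°C. Subcultures were grown on blood agar for 24 h. The UBT is the reciprocal of the highest dilution giving >99.9% kill.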
# Escherichia coli [4] = test: Antimicrobial activity against Escherichia coli 1949821 B-M isolated from patient with pyelonephritis assessed as >3-log reduction in urinary bacterial titer after 8 hrs; format: functional, Urine; procedure, shortened: as §2
# Escherichia coli [5] = test: Antimicrobial activity against Escherichia coli 1949821 B-M isolated from patient with pyelonephritis assessed as >3-log reduction in urinary bacterial titer after 4 hrs; format: functional, Urine
# Procedure, shortened: (§3)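 Urine was collected on day 3 of i.v. therapy (steady state) over 4-h intervals from infusion start (0–4 to 20–24 h), stored at –80°C and sterile filtered. It was serially diluted twofold (1:0 up to 1:131,072) in the patient's own pre-dose drug-free urine. Microdilution used a final inoculum of 1.0 x 10^6 to 9.5 x 10^6 CFU/ml, incubated 18 h at 37°C in air. 10 µl was subcultured onto 5% blood Columbia agar for 24 h at 37°C. The bactericidal endpoint was >99.9% (>3-log) kill, reported as a reciprocal titer.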
# Enterococcus faecalis [6] = test: Antimicrobial activity against Enterococcus faecalis 1780065 B-B isolated from patient with pyelonephritis assessed as >3-log reduction in urinary bacterial titer after 8 hrs; format: functional, Urine; procedure, shortened: as §1
# Proteus mirabilis [7] = test: Antimicrobial activity against Proteus mirabilis 1134841 isolated from patient with pyelonephritis assessed as >3-log reduction in urinary bacterial titer after 24 hrs; format: functional, Urine; procedure, shortened: as §2
# Escherichia coli [8] = test: Antimicrobial activity against Escherichia coli 1949820 B-N isolated from patient with pyelonephritis assessed as >3-log reduction in urinary bacterial titer after 8 hrs; format: functional, Urine; procedure, shortened: as §3
# Escherichia coli [9] = test: Antimicrobial activity against Escherichia coli 1135121 isolated from patient with pyelonephritis assessed as >3-log reduction in urinary bacterial titer after 8 hrs; format: functional, Urine; procedure, shortened: as §1
# Escherichia coli [10] = test: Antimicrobial activity against Escherichia coli 1949820 B-N isolated from patient with pyelonephritis assessed as >3-log reduction in urinary bacterial titer after 16 hrs; format: functional, Urine; procedure, shortened: as §3
# Pseudomonas aeruginosa [11] = test: Antimicrobial activity against Pseudomonas aeruginosa 2062713 B-Q isolated from patient with pyelonephritis assessed as >3-log reduction in urinary bacterial titer after 24 hrs; format: functional, Urine
# Escherichia coli [12] = test: Antimicrobial activity against Escherichia coli 1655646 A-Y isolated from patient with pyelonephritis assessed as >3-log reduction in urinary bacterial titer after 8 hrs; format: functional, Urine; procedure, shortened: as §1
# Pseudomonas aeruginosa [13] = test: Antimicrobial activity against Pseudomonas aeruginosa […] assessed as >3-log reduction in urinary bacterial titer after 16 hrs; format: functional, Urine; procedure, shortened: as §2
# Proteus mirabilis [14] = test: Antimicrobial activity against Proteus mirabilis 1134841 isolated from patient with pyelonephritis assessed as >3-log reduction in urinary bacterial titer after 16 hrs; format: functional, Urine; procedure, shortened: as §2
# Staphylococcus aureus [15] = test: Antimicrobial activity against Staphylococcus aureus 1134684 isolated from patient with pyelonephritis assessed as >3-log reduction in urinary bacterial titer after 16 hrs; format: functional, Urine; procedure, shortened: as §2
# Escherichia coli [16] = test: Antimicrobial activity against Escherichia coli 1949820 B-N isolated from patient with pyelonephritis assessed as >3-log reduction in urinary bacterial titer after 24 hrs; format: functional, Urine; procedure, shortened: as §3
# Escherichia coli [17] = test: Antimicrobial activity against Escherichia coli 1889647 B-H isolated from patient with pyelonephritis assessed as >3-log reduction in urinary bacterial titer after 16 hrs; format: functional, Urine; procedure, shortened: as §3
# Escherichia coli [18] = test: Antimicrobial activity against Escherichia coli 1780064 A-X isolated from patient with pyelonephritis assessed as >3-log reduction in urinary bacterial titer after 20 hrs; format: functional, Urine; procedure, shortened: as §3
# Pseudomonas aeruginosa [19] = test: Antimicrobial activity against Pseudomonas aeruginosa 1821383 B-E isolated from patient with pyelonephritis assessed as >3-log reduction in urinary bacterial titer after 20 hrs; format: functional, Urine
# Proteus mirabilis [20] = test: Antimicrobial activity against Proteus mirabilis 1134841 isolated from patient with pyelonephritis assessed as >3-log reduction in urinary bacterial titer after 20 hrs; format: functional, Urine; procedure, shortened: as §2
# Escherichia coli [21] = test: Antimicrobial activity against Escherichia coli 1135121 isolated from patient with pyelonephritis assessed as >3-log reduction in urinary bacterial titer after 12 hrs; format: functional, Urine; procedure, shortened: as §1
# Proteus mirabilis [22] = test: Antimicrobial activity against Proteus mirabilis 1134841 isolated from patient with pyelonephritis assessed as >3-log reduction in urinary bacterial titer after 8 hrs; format: functional, Urine; procedure, shortened: as §2
# Escherichia coli [23] = test: Antimicrobial activity against Escherichia coli 1949821 B-M isolated from patient with pyelonephritis by Etest; format: functional
# Pseudomonas aeruginosa [24] = test: Antimicrobial activity against Pseudomonas aeruginosa […] assessed as >3-log reduction in urinary bacterial titer after 12 hrs; format: functional, Urine; procedure, shortened: as §2
# Escherichia coli [25] = test: Antimicrobial activity against Escherichia coli 1949820 B-N isolated from patient with pyelonephritis by Etest; format: functional
# Escherichia coli [26] = test: Antimicrobial activity against Escherichia coli 1949820 B-N isolated from patient with pyelonephritis assessed as >3-log reduction in urinary bacterial titer after 4 hrs; format: functional, Urine; procedure, shortened: as §3
# Staphylococcus aureus [27] = test: Antimicrobial activity against Staphylococcus aureus 1134684 isolated from patient with pyelonephritis assessed as >3-log reduction in urinary bacterial titer after 24 hrs; format: functional, Urine; procedure, shortened: as §2
# Escherichia coli [28] = test: Antimicrobial activity against Escherichia coli 1949821 B-M isolated from patient with pyelonephritis assessed as >3-log reduction in urinary bacterial titer after 20 hrs; format: functional, Urine; procedure, shortened: as §3
# Pseudomonas aeruginosa [29] = test: Antimicrobial activity against Pseudomonas aeruginosa 1134642 isolated from patient with pyelonephritis assessed as >3-log reduction in urinary bacterial titer after 20 hrs; format: functional, Urine; procedure, shortened: as §2
# Escherichia coli [30] = test: Antimicrobial activity against Escherichia coli 1780063 B-A isolated from patient with pyelonephritis assessed as >3-log reduction in urinary bacterial titer after 4 hrs; format: functional, Urine; procedure, shortened: as §1
# Escherichia coli [31] = test: Antimicrobial activity against Escherichia coli 1889646 B-F isolated from patient with pyelonephritis assessed as >3-log reduction in urinary bacterial titer after 4 hrs; format: functional, Urine; procedure, shortened: as §3
# Escherichia coli [32] = test: Antimicrobial activity against Escherichia coli 1949825 B-K isolated from patient with pyelonephritis assessed as >3-log reduction in urinary bacterial titer after 12 hrs; format: functional, Urine; procedure, shortened: as §2
# [33] = tested on: Staphylococcus haemolyticus; test: Antimicrobial activity against Staphylococcus haemolyticus 1949819 B-M isolated from patient with pyelonephritis assessed as >3-log reduction in urinary bacterial titer after 24 hrs; format: functional, Urine
# Escherichia coli [34] = test: Antimicrobial activity against Escherichia coli 1780063 B-A isolated from patient with pyelonephritis assessed as >3-log reduction in urinary bacterial titer after 16 hrs; format: functional, Urine; procedure, shortened: as §1
# Escherichia coli [35] = test: Antimicrobial activity against Escherichia coli 1889645 B-I isolated from patient with pyelonephritis assessed as >3-log reduction in urinary bacterial titer after 4 hrs; format: functional, Urine; procedure, shortened: as §3
SMILES,MIC (Enterococcus faecalis [1]),Time (Enterococcus faecalis [2]),urinary bactericidal titer (Proteus mirabilis [3]),urinary bactericidal titer (Escherichia coli [4]),Time (Enterococcus faecalis [6]),urinary bactericidal titer (Proteus mirabilis [7]),urinary bactericidal titer (Escherichia coli [8]),urinary bactericidal titer (Escherichia coli [9]),Time (Escherichia coli [10]),urinary bactericidal titer (Pseudomonas aeruginosa [13]),urinary bactericidal titer (Proteus mirabilis [14]),urinary bactericidal titer (Staphylococcus aureus [15]),Time (Escherichia coli [16]),urinary bactericidal titer (Proteus mirabilis [20]),urinary bactericidal titer (Escherichia coli [21]),urinary bactericidal titer (Proteus mirabilis [22]),MIC (Escherichia coli [23]),urinary bactericidal titer (Pseudomonas aeruginosa [24]),MIC (Escherichia coli [25]),urinary bactericidal titer (Escherichia coli [26]),also measured
C[C@H]1COc2c(N3CCN(C)CC3)c(F)cc3c(=O)c(C(=O)O)cn1c23.C[C@H]1COc2c(N3CCN(C)CC3)c(F)cc3c(=O)c(C(=O)O)cn1c23.O [LEVOFLOXACIN],1 µg/mL,6 h,0 reciprocal titer,128 titer,16 h,0 reciprocal titer,2 titer,8 titer,0.5 h,8 reciprocal titer,0 reciprocal titer,4 reciprocal titer,0 h,0 reciprocal titer,3 titer,0 reciprocal titer,0.125 µg/mL,8 reciprocal titer,8 µg/mL,4 titer,Time (Escherichia coli [5]): 192 h; urinary bactericidal titer (Pseudomonas aeruginosa [11]): 2 reciprocal titer; urinary bactericidal titer (Escherichia coli [12]): 2048 reciprocal titer; urinary bactericidal titer (Escherichia coli [17]): 1024 reciprocal titer; urinary bactericidal titer (Escherichia coli [18]): 256 reciprocal titer; urinary bactericidal titer (Pseudomonas aeruginosa [19]): 128 reciprocal titer; urinary bactericidal titer (Staphylococcus aureus [27]): 2 reciprocal titer; urinary bactericidal titer (Escherichia coli [28]): 48 titer; urinary bactericidal titer (Pseudomonas aeruginosa [29]): 1 reciprocal titer
C[C@@H](O)[C@H]1C(=O)N2C(C(=O)O)=C(S[C@@H]3CN[C@H](CNS(N)(=O)=O)C3)[C@H](C)[C@H]12 [DORIPENEM],4 µg/mL,32 h,2048 reciprocal titer,12300 titer,32 h,512 reciprocal titer,12300 titer,24600 titer,8192 h,1540 reciprocal titer,1540 reciprocal titer,4 reciprocal titer,5120 h,8192 reciprocal titer,65500 titer,1024 reciprocal titer,≤ 0.015 µg/mL,3070 reciprocal titer,0.03 µg/mL,32800 titer,urinary bactericidal titer (Escherichia coli [5]): 32800; urinary bactericidal titer (Escherichia coli [30]): 4096 reciprocal titer; urinary bactericidal titer (Escherichia coli [31]): 65500 reciprocal titer; urinary bactericidal titer (Escherichia coli [32]): 8192 reciprocal titer; urinary bactericidal titer [33]: 128 reciprocal titer; urinary bactericidal titer (Escherichia coli [34]): 1024 reciprocal titer; urinary bactericidal titer (Staphylococcus aureus [27]): 1.5 reciprocal titer; urinary bactericidal titer (Escherichia coli [35]): 65500 reciprocal titer; urinary bactericidal titer (Escherichia coli [28]): 32800 titer; urinary bactericidal titer (Pseudomonas aeruginosa [29]): 4096 reciprocal titer
